Measured values: PMC4618645 (Pharmacology Research & Perspectives, 2015)
Where “and” joins values, the source holds several entries; their conditions need not be identical. Identical values can stand only once. Entries after “also recorded” stand apart in the source; their conditions may differ. Like-named read-outs stand apart in the source and are kept apart here.

Columns and labels:
[1] = format: in vivo, rat; settings: rats
[2] = Pharmacokinetics of diclofenac in rats after 3 days administration of sesamin; format: in vivo, rat; settings: for AUC(0-t) / Cmax / Tmax / half-life: rat, plasma, po, 10 mg/kg; for AUC(0-t): AUC0–24 h; for AUC(0-t) / Cmax / Tmax: diclofenac 10 mg/kg bw intragastric; for half-life: t1/2, diclofenac 10 mg/kg bw intragastric
[3] = test system: CYP2D6; settings: humans; ref O'Mathuna et al. [2008]; cited from earlier work
[4] = test system: CYP2D6; settings: CYP2D6 with MDMA in human liver microsomes; ref Heydari et al. [2004]; cited from earlier work
[5] = Estimation of the maximum inlet concentration to the liver; set-up: species or system human; settings: for absorption rate constant: assumed, roughly estimated from the data by Tomimori et al. [2013]; for maximum inlet concentration to the liver: humans, following the 50 mg oral dose, eqn. 1
[6] = test system: CYP2C9; settings: cited from earlier work
[7] = humans, sesamin supplement 50 mg/day for 28 days; ref Tomimori et al. [2013]; cited from earlier work
[8] = target: T1, CYP2C in rat liver microsomes (CYP2C11) (Rattus norvegicus, UniProt P08683); format: biochemical
T1 sequence (P08683 1-500): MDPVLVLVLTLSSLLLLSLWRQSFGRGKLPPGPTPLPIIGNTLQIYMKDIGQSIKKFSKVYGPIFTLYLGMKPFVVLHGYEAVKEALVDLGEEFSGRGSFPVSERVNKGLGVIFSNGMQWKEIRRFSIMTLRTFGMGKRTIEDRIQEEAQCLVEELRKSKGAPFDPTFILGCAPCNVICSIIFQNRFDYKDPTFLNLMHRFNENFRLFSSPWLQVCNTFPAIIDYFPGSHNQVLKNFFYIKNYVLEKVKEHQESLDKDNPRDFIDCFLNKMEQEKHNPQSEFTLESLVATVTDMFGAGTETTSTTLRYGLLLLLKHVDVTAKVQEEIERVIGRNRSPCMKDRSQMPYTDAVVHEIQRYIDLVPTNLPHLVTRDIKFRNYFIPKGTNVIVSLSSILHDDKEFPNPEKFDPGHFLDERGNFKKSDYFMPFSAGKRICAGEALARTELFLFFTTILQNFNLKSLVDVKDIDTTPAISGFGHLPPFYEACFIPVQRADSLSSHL

[9] = test system: CYP2C-mediated diclofenac hydroxylation activity; format: in vivo, rat; settings: rats, sesamin 0, 10, 100 mg/kg bw for 7 days
Procedure, shortened: (§1)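 Male Sprague–Dawley rats were acclimated for 7 days before dosing. Liver microsomes: liver rinsed in ice-cold saline, homogenized in four volumes of ice-cold 1.15% KCl, spun at 10,000g for 20 min, then the supernatant at 100,000g for 60 min. The pellet was resuspended in 20 mmol/L phosphate buffer (pH 7.4) with 1.15% KCl. Protein was measured by bicinchoninate assay.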

[10] = Hepatic sesamin concentration in rats; format: in vivo; settings: rat, liver, oral, 100 mg/kg
[11] = target: CYP2C9 (Homo sapiens, UniProt P11712); format: biochemical; settings: human liver microsomes, pH 7.4, probe diclofenac (100 μmol/L), diclofenac hydroxylation
CYP2C9 (Homo sapiens, UniProt P11712), sequence (P11712 whole entry): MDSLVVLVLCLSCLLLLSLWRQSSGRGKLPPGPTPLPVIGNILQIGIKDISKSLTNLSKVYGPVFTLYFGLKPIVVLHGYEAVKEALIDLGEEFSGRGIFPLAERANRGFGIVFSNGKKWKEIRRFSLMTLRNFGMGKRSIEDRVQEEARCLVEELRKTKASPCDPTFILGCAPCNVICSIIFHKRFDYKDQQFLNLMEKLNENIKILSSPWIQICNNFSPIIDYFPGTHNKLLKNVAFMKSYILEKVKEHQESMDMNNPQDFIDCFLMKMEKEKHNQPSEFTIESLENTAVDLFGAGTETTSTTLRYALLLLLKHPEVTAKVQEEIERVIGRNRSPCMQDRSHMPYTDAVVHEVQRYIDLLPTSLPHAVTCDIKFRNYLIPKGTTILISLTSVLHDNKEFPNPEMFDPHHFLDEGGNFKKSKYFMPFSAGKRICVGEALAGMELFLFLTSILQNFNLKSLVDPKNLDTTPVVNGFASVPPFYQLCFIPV

[12] = assumed; ref Moazzami et al. [2007]; cited from earlier work
[13] = target: T2, recombinant rat CYP2C11 (Rattus norvegicus, UniProt P08683); test: Sesamin-induced difference spectrum of recombinant rat CYP2C11; format: biochemical; settings: recombinant rat CYP2C11, NADPH, 20 μmol/L sesamin
T2 sequence (P08683 1-500): T1 sequence (P08683 1-500)
Procedure, shortened: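 Recombinant rat CYP2C11 from baculovirus-infected insect cells (50 pmol/mL) with 1 mmol/L NADPH in 100 mmol/L phosphate (pH 7.4) at 37°C. Test compound in DMSO (20 μmol/L final) went into the sample cuvette and an equal volume of DMSO into the reference. Difference spectra were recorded over 400–500 nm after 7 and 60 min incubation.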

[14] = Plasma concentration of sesamin in rats; format: in vivo; settings: rat, po, 100 mg/kg
Procedure, shortened: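 Test compound in corn oil was given intragastrically by feeding needle. The organic phase was dried and the residue taken up in 100 μL acetonitrile. HPLC: methanol/0.05% TFA gradient, fluorescence ex 298/em 325 nm; mean ± SD, n = 12.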

[15] = test system: rat CYP2C; format: in vivo; settings: rats, sesamin 0, 10, 100 mg/kg bw for 7 days
Procedure, shortened: as §1

[16] = test system: rat CYP2C (rat liver microsomes); format: biochemical
Procedure, shortened: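 Rat liver microsomes (0.5 mg protein/mL) with 1 mmol/L NADPH in 100 mmol/L phosphate (pH 7.4), 37°C. Test compound in DMSO (20 μmol/L final) versus DMSO reference. Difference spectra (400–500 nm) were taken at 0–120 min, tracking A459 minus A500. Parent and catechol metabolites were quantified in parallel by HPLC of methanol-quenched aliquots taken at the same times. Mean ± SD, at least duplicates.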

[17] = after sesamin 10 mg/kg bw for 3 days
[18] = after sesamin 100 mg/kg bw for 3 days
[19] = control (0 mg/kg bw sesamin for 3 days)

## O=C(O)Cc1ccccc1Nc1c(Cl)cccc1Cl [diclofenac]
[1]; rat, plasma, po, 10 mg/kg, AUC0–24 h, diclofenac 10 mg/kg bw intragastric, control (0 mg/kg bw sesamin at same time)
  AUC(0-t): 5480 ng·h/mL
[1]; rat, plasma, po, 10 mg/kg, Cmax, diclofenac 10 mg/kg bw intragastric, control (0 mg/kg bw sesamin at same time)
  Cmax: 2100 ± 1700 ng/mL
[1]; rat, plasma, po, 10 mg/kg, Tmax, diclofenac 10 mg/kg bw intragastric, control (0 mg/kg bw sesamin at same time)
  Tmax: 5.6 min
[1]; rat, plasma, po, 10 mg/kg, t1/2, diclofenac 10 mg/kg bw intragastric, control (0 mg/kg bw sesamin at same time)
  half-life: 9.8 ± 5.1 h
[2]; [17]
  AUC(0-t): 4620 ng·h/mL
  Cmax: 1200 ± 500 ng/mL
  Tmax: 7 min
  half-life: 14.8 ± 9.3 h
[2]; [18]
  AUC(0-t): 6930 ng·h/mL
  Cmax: 1300 ± 600 ng/mL
  Tmax: 7.2 min
  half-life: 11.1 ± 6.8 h
[2]; [19]
  AUC(0-t): 4880 ng·h/mL
  Cmax: 1800 ± 800 ng/mL
  Tmax: 5.4 min
  half-life: 10.6 ± 2.9 h

## CNC(C)Cc1ccc2c(c1)OCO2 (centres unmarked) [MDMA, 3,4-Methylenedioxymethamphetamine]
[3]
  increase of dextromethorphan AUC0-8 h when administered with MDMA: approximately 10 fold
  increase of dextromethorphan AUC after MDMA administration: approximately 10 fold
  increase of dextromethorphan Cmax after MDMA administration: approximately 10 fold
[4]
  kinact: 0.12 to 0.26 min⁻¹

## c1cc2c(cc1[C@H]1OC[C@H]3[C@@H]1CO[C@@H]3c1ccc3c(c1)OCO3)OCO2 [episesamin]
[5]
  absorption rate constant: 1.5 h⁻¹
  maximum inlet concentration to the liver: 410 nmol/L
[6]; recombinant human CYP2C9, ref previous studies of the authors
  kinact/Ki value for recombinant human CYP2C9 relative to sesamin: five times smaller
[6]; ref Yasuda et al. [2012]
  kinact/Ki app for CYP2C9 relative to sesamin: approximately one-fifth
[7]
  accumulation after repeated administration: did not detect the accumulation; also recorded: no accumulation

## c1cc2c(cc1[C@H]1OC[C@H]3[C@@H]1CO[C@@H]3c1ccc3c(c1)OCO3)OCO2 [sesamin]
[8]
  kinact: 0.00132 s⁻¹
[8]; rat liver microsomes, sesamin 0-50 μmol/L, preincubation 0, 5, 10 min
  inhibition of 4'- and 5-hydroxylation activities toward diclofenac: time- and concentration-dependently inhibited
[8]; read-out: kinact/Ki app
  kinact/KI: 48.3 M⁻¹ s⁻¹
[1]; sesamin 0, 10, 100 mg/kg bw and diclofenac 10 mg/kg bw simultaneously
  effect of sesamin on the diclofenac pharmacokinetics: no significant effects
[9]
  diclofenac hydroxylation activity in liver microsomes: no significant effects; also recorded: no significant differences; also recorded: no remarkable change
[10]
  concentration at 1 h: 390 ng/g and 1.1 µM
[5]
  absorption rate constant: 0.5 h⁻¹
  maximum inlet concentration to the liver: 130 nmol/L
[6]; CYP2C9 with sesamin in human liver microsomes, ref Yasuda et al. [2010]
  kinact: 0.13 min⁻¹
[11]
  kinact: 0.00217 s⁻¹
  kinact/KI: 96.7 M⁻¹ s⁻¹
[12]
  fraction absorbed: 30%
[13]
  peak of sesamin-induced difference spectrum (MI complex): 459 nm
[7]
  accumulation after repeated administration: did not detect the accumulation; also recorded: no accumulation
[14]
  Cmax: 33 ng/mL and 94 nM
  Tmax: 1.2 ± 0.6 h
[2]; sesamin 0, 10, 100 mg/kg bw for 3 days, then diclofenac 10 mg/kg bw
  effect of sesamin on pharmacokinetic parameters of diclofenac (Cmax, Tmax, AUC): No significant differences
[15]
  expression of CYP2C protein in liver microsomes: no significant differences; also recorded: no remarkable change
[16]; rat liver microsomes
  half-life time of the MI complex of sesamin: 0.167 h
  time to disappearance of the 459 nm peak after the termination of the metabolism: ≤ 30 min
[16]; rat liver microsomes 0.5 mg/mL, 20 μmol/L sesamin, at 60 min
  conversion of sesamin to SC-2 via SC-1: almost all of sesamin was converted to SC-2 via SC-1
[16]; rat liver microsomes, NADPH, 20 μmol/L sesamin, 37°C
  peak of sesamin-induced difference spectrum (MI complex): 459 nm
